# From ChEMBL document CHEMBL5096186, “Design, Synthesis, and Biological Evaluation of Novel Pyrimido[4,5-b]indole Derivatives Against Gram-Negative Multidrug-Resistant Pathogens” (J Med Chem, 2021)
# Tests used:
# [1] = molecular target: T1, hERG (KCNH2) potassium channel (Homo sapiens, UniProt Q12809); assay: Inhibition of hERG potassium channel assessed as maximum inhibition rate at 3 uM at -80 mV holding potential incubated for 120 seconds by whole cell-automated voltage clamp analysis assay relative to control; type: toxicity; settings: time 120 sec
# T1 sequence (Q12809 whole entry): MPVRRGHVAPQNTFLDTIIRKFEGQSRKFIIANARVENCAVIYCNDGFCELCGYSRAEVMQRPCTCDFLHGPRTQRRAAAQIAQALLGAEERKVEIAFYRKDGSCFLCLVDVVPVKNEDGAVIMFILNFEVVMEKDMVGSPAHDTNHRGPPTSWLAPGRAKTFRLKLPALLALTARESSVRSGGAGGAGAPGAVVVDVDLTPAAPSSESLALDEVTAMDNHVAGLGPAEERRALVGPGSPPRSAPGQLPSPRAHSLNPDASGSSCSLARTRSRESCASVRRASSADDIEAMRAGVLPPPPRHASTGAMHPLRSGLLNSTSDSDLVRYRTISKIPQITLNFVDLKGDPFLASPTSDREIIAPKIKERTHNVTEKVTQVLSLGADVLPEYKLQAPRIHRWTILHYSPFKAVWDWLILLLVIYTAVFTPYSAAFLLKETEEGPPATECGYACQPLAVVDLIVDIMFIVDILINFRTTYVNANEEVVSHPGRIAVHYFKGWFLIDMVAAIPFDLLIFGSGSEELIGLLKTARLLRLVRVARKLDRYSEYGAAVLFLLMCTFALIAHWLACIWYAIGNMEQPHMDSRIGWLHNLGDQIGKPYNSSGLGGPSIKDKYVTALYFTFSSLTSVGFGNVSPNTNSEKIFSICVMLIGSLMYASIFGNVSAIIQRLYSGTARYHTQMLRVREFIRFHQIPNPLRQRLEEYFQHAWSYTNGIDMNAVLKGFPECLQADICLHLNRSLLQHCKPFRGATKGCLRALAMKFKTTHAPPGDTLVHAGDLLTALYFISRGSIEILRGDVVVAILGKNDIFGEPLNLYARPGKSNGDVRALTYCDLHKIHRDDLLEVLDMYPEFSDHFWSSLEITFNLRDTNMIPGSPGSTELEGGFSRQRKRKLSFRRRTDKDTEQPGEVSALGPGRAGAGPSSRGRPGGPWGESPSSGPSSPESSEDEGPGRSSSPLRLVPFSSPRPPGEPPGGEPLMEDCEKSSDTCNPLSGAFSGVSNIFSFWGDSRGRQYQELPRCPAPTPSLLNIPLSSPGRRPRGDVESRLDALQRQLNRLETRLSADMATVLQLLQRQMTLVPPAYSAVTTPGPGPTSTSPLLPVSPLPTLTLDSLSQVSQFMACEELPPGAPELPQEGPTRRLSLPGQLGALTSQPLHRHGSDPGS
# In short: (§1)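 Automated whole-cell patch clamp, holding potential −80 mV. Voltage protocol applied every 20 s. Baseline set with external solution containing 0.1% DMSO and stabilised 3 min. Compound applied until steady state, at least 3 min, then washout. Maximum tested concentration 40 μM, or 3 μM for cisapride as positive control.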
# [2] = Metabolic stability in human liver microsome assessed as elimination half life at 0.1 uM in presence of NADPH incubated upto 60 mins by LC-MS/MS analysis; type: ADME; settings: liver microsomes, read-out: beta t1/2
# In short: (§2)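 Compound at 0.1 μM final, in 0.01% DMSO with 0.005% BSA. Incubated with rat or human liver microsomes at 0.33 mg/mL in 0.1 M Tris-HCl, pH 7.4, with 5 mM MgCl₂ and 1 mM NADPH, at 37 °C. Samples at 0, 7, 17, 30 and 60 min quenched with cold methanol and analysed by LC-MS/MS. Half-life, Cl_int and MF% derived as previously described.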
# [3] = tested on: Staphylococcus epidermidis; assay: Antibacterial activity against methicillin-sensitive Staphylococcus epidermidis strains 15 1 to 4 assessed as reduction in bacterial growth incubated for 18 to 20 hrs by CLSI based microdilution method; type: functional; settings: time 18-20 hrs
# In short: (§3)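 Broth microdilution per CLSI. Compounds dissolved in DMSO (levofloxacin and meropenem in water) as 64 μg/mL stock, then serial twofold dilutions in broth giving 64 to 0.008 μg/mL. […] Clinical isolates tested as several strains per group; racemic GP-1 served as positive control; values given as MIC ranges.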
# [4] = tested on: Escherichia coli; assay: Antibacterial activity against ESBL-producing Escherichia coli ATCC 35218 strains 15 1 to 3 assessed as reduction in bacterial growth incubated for 18 to 20 hrs by CLSI based microdilution method; type: functional; settings: time 18-20 hrs
# In short: (§4)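 CLSI broth microdilution. Compounds in DMSO (levofloxacin and meropenem in water), serial twofold dilutions in broth, 64 to 0.008 μg/mL. […] Results reported as MIC ranges across strains.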
# [5] = Metabolic stability in human liver microsome assessed as metabolic bioavailability at 0.1 uM in presence of NADPH incubated upto 60 mins by LC-MS/MS analysis; type: ADME; settings: liver microsomes; in short: as §2
# [6] = Drug metabolism in Spargue-Dawley rat liver microsomes assessed as formation of M5 metabolite incubated upto 60 mins by UHPLC-MS/MS analysis; type: ADME, Microsome; settings: 1 h
# In short: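 Male SD rat liver microsomes at 1 mg protein/mL with 2 mM NADP and 5 mM MgCl₂ in 100 mM potassium phosphate, pH 7.4. Compound preincubated 5 min at 37 °C. Samples at 0, 30 and 60 min quenched with cold acetonitrile containing 0.1% formic acid, then analysed by UHPLC-MS/MS. Relative peak areas from extracted ion chromatograms at 60 min.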
# [7] = tested on: Escherichia coli; assay: Antibacterial activity against multidrug resistant wild type Escherichia coli ATCC BAA-2340 assessed as reduction in bacterial growth incubated for 18 to 20 hrs by CLSI based microdilution method; type: functional; settings: time 18-20 hrs; in short: as §3
# [8] = tested on: Escherichia coli; assay: Antibacterial activity against Escherichia coli ATCC 35218 strains 15 1 to 3 assessed as reduction in bacterial growth incubated for 18 to 20 hrs by CLSI based microdilution method; type: functional; settings: time 18-20 hrs; in short: as §4
# [9] = tested on: Acinetobacter baumannii; assay: Antibacterial activity against wild type Acinetobacter baumannii NCTC 13304 assessed as reduction in bacterial growth incubated for 18 to 20 hrs by CLSI based microdilution method; type: functional; settings: time 18-20 hrs; in short: as §3
# [10] = Metabolic stability in human liver microsome assessed as intrinsic clearance at 0.1 uM in presence of NADPH incubated upto 60 mins by LC-MS/MS analysis; type: ADME; settings: microsomes, 1 h; in short: as §2
# [11] = tested on: Acinetobacter baumannii; assay: Antibacterial activity agains OXA23-producing multidrug resistant Acinetobacter baumannii assessed as reduction in bacterial growth incubated for 18 to 20 hrs by CLSI based microdilution method; type: functional; settings: time 18-20 hrs; in short: as §3
# [12] = AUC (0 to infinity) in Sprague-Dawley rat at 4 mg/kg, iv measured upto 24 hrs by LC-MS/MS analysis; type: ADME, organism-based; design: time < 24 hrs, dose 4 mg/kg, route iv; settings: in vivo
# In short: (§5)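 Male Sprague-Dawley rats, n = 3 per group, single intravenous dose. For 4 mg/kg: 180–280 g rats, vehicle 5% DMSO + 5% EtOH + 40% PEG300 + 50% saline, blood from the retrobulbar vein at 0.05–24 h. For 5 and 20 mg/kg: 180–300 g rats, vehicle 5% DMSO + 5% solutol + 90% saline, sampled at 0.083–24 h. Plasma quantified by LC/MS/MS. Parameters from mean plasma concentration by noncompartmental analysis; values are mean ± standard deviation.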
# [13] = Metabolic stability in rat liver microsome assessed as metabolic bioavailability at 0.1 uM in presence of NADPH incubated upto 60 mins by LC-MS/MS analysis; type: ADME; settings: liver microsomes; in short: as §2
# [14] = tested on: Klebsiella pneumoniae; assay: Antibacterial activity agains wild type Klebsiella pneumoniae ATCC BAA-1705 assessed as reduction in bacterial growth incubated for 18 to 20 hrs by CLSI based microdilution method; type: functional; settings: time 18-20 hrs; in short: as §4
# [15] = molecular target: T1, hERG (KCNH2) potassium channel; assay: Inhibition of hERG potassium channel assessed as maximum inhibition rate at 40 uM at -80 mV holding potential incubated for 120 seconds by whole cell-automated voltage clamp analysis assay relative to control; type: toxicity; settings: time 120 sec; in short: as §1
# [16] = tested on: Pseudomonas aeruginosa; assay: Antibacterial activity against wild type Pseudomonas aeruginosa ATCC 27853 assessed as reduction in bacterial growth incubated for 18 to 20 hrs by CLSI based microdilution method; type: functional; settings: time 18-20 hrs; in short: as §4
# [17] = Clearance in Sprague-Dawley rat at 4 mg/kg, iv measured upto 24 hrs by LC-MS/MS analysis; type: ADME, organism-based; settings: in vivo; in short: as §5
# [18] = molecular target: Voltage-gated inwardly rectifying potassium channel KCNH2 (Homo sapiens, UniProt Q12809); assay: Inhibition of hERG potassium channel assessed as […] at -80 mV holding potential incubated for 120 seconds by whole cell-automated voltage clamp analysis assay; type: toxicity; in short: as §1
# Voltage-gated inwardly rectifying potassium channel KCNH2, sequence (Q12809 whole entry): as above
# [19] = Elimination half life in Sprague-Dawley rat at 4 mg/kg, iv measured upto 24 hrs by LC-MS/MS analysis; type: ADME, organism-based; settings: in vivo, read-out: beta t1/2 (converted); in short: as §5
# [20] = Cytotoxicity against human HEK293 cells assessed as cell viability measured for 48 hrs by CCK-8 assay; type: toxicity, cell-based
# In short: (§6)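 Cells seeded at 1 × 10⁴ per well and grown for 48 h. Then exposed to test articles at 1–200 μM for another 48 h (n = 6). Viability by CCK-8 added for 2 h, absorbance read at 450 nm. CC50 calculated and reported as the mean.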
# [21] = tested on: Pseudomonas aeruginosa; assay: Antibacterial activity against multidrug resistant Pseudomonas aeruginosa strains 15 1 to 3 assessed as reduction in bacterial growth incubated for 18 to 20 hrs by CLSI based microdilution method; type: functional; settings: time 18-20 hrs; in short: as §3
# [22] = tested on: Klebsiella pneumoniae; assay: Antibacterial activity against KPC2-producing multidrug resistant Klebsiella pneumoniae assessed as reduction in bacterial growth incubated for 18 to 20 hrs by CLSI based microdilution method; type: functional; settings: time 18-20 hrs; in short: as §3
# [23] = tested on: Escherichia coli; assay: Antibacterial activity against multidrug resistant wild type Escherichia coli NCTC 13353 assessed as reduction in bacterial growth incubated for 18 to 20 hrs by CLSI based microdilution method; type: functional; settings: time 18-20 hrs; in short: as §3
# [24] = Metabolic stability in rat liver microsome assessed as elimination half life at 0.1 uM in presence of NADPH incubated upto 60 mins by LC-MS/MS analysis; type: ADME; settings: liver microsomes, read-out: beta t1/2; in short: as §2
# [25] = tested on: Staphylococcus aureus; assay: Antibacterial activity against methicillin-sensitive Staphylococcus aureus strains 15 1 to 4 assessed as reduction in bacterial growth incubated for 18 to 20 hrs by CLSI based microdilution method; type: functional; settings: time 18-20 hrs; in short: as §3
# [26] = Metabolic stability in rat liver microsome assessed as intrinsic clearance at 0.1 uM in presence of NADPH incubated upto 60 mins by LC-MS/MS analysis; type: ADME; settings: microsomes, 1 h; in short: as §2
# [27] = tested on: Escherichia coli; assay: Antibacterial activity against ESBL-producing multidrug resistant Escherichia coli assessed as reduction in bacterial growth incubated for 18 to 20 hrs by CLSI based microdilution method; type: functional; settings: time 18-20 hrs; in short: as §3
# [28] = Volume of distribution at the steady state in Sprague-Dawley rat at 4 mg/kg, iv measured upto 24 hrs by LC-MS/MS analysis; type: ADME, organism-based; settings: in vivo, read-out: Vdss; in short: as §5
# [29] = tested on: Pseudomonas aeruginosa; assay: Antibacterial activity against IMP4-producing multidrug resistant Pseudomonas aeruginosa assessed as reduction in bacterial growth incubated for 18 to 20 hrs by CLSI based microdilution method; type: functional; settings: time 18-20 hrs; in short: as §3
# [30] = MRT in Sprague-Dawley rat at 4 mg/kg, iv measured upto 24 hrs by LC-MS/MS analysis; type: ADME, organism-based; settings: in vivo; in short: as §5
# [31] = Cytotoxicity against human L02 cells assessed as cell viability measured for 48 hrs by CCK-8 assay; type: toxicity, cell-based; in short: as §6
# [32] = tested on: Klebsiella pneumoniae; assay: Antibacterial activity agains wild type Klebsiella pneumoniae ATCC BAA-2470 assessed as reduction in bacterial growth incubated for 18 to 20 hrs by CLSI based microdilution method; type: functional; settings: time 18-20 hrs; in short: as §3
structure (smiles),measurement,setting,value
COc1cc(N)c(Cl)cc1C(=O)NC1CCN(CCCOc2ccc(F)cc2)CC1OC (configuration not stated) [CISAPRIDE MONOHYDRATE],"inhibition at 2 min, 3 µM",[1],97.7%
CCC(CN)=C1CN(c2nc(Oc3cnc(C)nc3)nc3[nH]c4c(NC)cc(F)cc4c23)C1,half-life at 0.1 µM,[2],2.45 h
same,MIC,[3],< 0.008 µg/mL
same,MIC,[4],< 0.008 µg/mL
same,"Fh at 1 h, 0.1 µM",[5],57.8%
same,Activity,[6],72.85%
same,MIC,[7],0.25 µg/mL
same,MIC,[8],< 0.008 µg/mL
same,MIC,[9],0.125 µg/mL
same,CLH,[10],14.3 mL/min/g
same,MIC,[11],0.125 µg/mL
same,AUC(0-inf),[12],776 ng·h/mL
same,"Fh at 1 h, 0.1 µM",[13],37.4%
same,MIC,[14],2 µg/mL
same,"inhibition at 2 min, 40 µM",[15],41.1%
same,MIC,[16],1 µg/mL
same,clearance,[17],86.7 mL/min/kg
same,IC50,[18],> 40 µM
same,half-life,[19],3.7 h
same,CC50 at 48 h,[20],17 µM
same,MIC,[21],0.5 µg/mL
same,MIC,[22],1 µg/mL
same,MIC,[23],0.125 µg/mL
same,half-life at 0.1 µM,[24],0.472 h
same,MIC,[25],< 0.008 µg/mL
same,CLH,[26],74.3 mL/min/g
same,MIC,[27],0.25 µg/mL
same,Vd,[28],14.7 L/kg
same,MIC,[29],2 µg/mL
same,MRT,[30],2.8 h
same,CC50 at 48 h,[31],9.74 µM
same,MIC,[32],1 µg/mL
